Most compounds without a hit are left out; they make up all but 29% or so of the library.
CYP2C9 activ: human CYP2C9 activators, primary screen, biochemical, luminescence; recombinant CYP2C9, luciferin-H conversion; stronger effect = higher value; factor 1 = untreated enzyme, 0 = blocked; AID 1024, 2008; 96,000 compounds, 1.4% hits; Cytochrome P450 2C9 (Homo sapiens), P11712; activation factor at 5 µM;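 active means activation factor of 2 or more for CYP2C9 at a 5 µM dose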;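 further: 0 = sulfaphenazole-blocked wells and 1 = vehicle-only wells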
Ecoli WT expand: growth inhibitors of wild-type E. coli, primary screen, strain BW25113, expanded library, OD600; growth inhibition, % at 100 µM; OD600 absorbance; 98,000 compounds, 0.15% hits;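 active means growth inhibition above about 50% at one test dose, limit read from the data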;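 further: growth measured after 20 h incubation at 37 °C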
Ecoli tolC: growth inhibitors of E. coli tolC mutant, primary screen, strain BW25113 ΔtolC::kan, 384-well | growth inhibition, % at 10 µM (by protocol) | OD615 | 65,000 compounds, 2.2% hits;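 active means growth inhibition at or above a cutoff equal to the mean over every tested compound plus 3 SD, cut at about 60% in these data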;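 further: growth measured after 20 h incubation at 37 °C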
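Signal: optical density read at 615 nm; Assay system: E. coli ΔtolC::kan strain BW25113; Times: 20 h incubation with compound, 37 °C; Dosing: 10 µM final, single dose.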
CYP2C9 inhib: blockers of cytochrome P450 2C9 activity – biochemical, luminescence, ADME assay, primary screen. P11712. CYP2C9 Supersomes, luciferin-H conversion. inhibition, % at 5 µM. 96,000 compounds, 20% hits. AID 777, 2007;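 active means blocking of liver enzyme CYP2C9 beyond about 50% at 5 µM, limit read from the data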
CYP2C19 inhib: blockers of cytochrome P450 2C19 activity – biochemical, luminescence, ADME assay, primary screen; P33261; inhibition, % at 5 µM; CYP2C19 Supersomes, luciferin-H EGE luminescence, 30 min; AID 778, 2007; 96,000 compounds, 21% hits;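 active means CYP2C19 inhibition above a set limit at 5 µM in the primary screen, cut at about 50% in these data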;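 further: plate controls were negative control wells for no effect and 2.5 mM tranylcypromine positive control for full effect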
Target sequence (P33261 whole entry, looked up): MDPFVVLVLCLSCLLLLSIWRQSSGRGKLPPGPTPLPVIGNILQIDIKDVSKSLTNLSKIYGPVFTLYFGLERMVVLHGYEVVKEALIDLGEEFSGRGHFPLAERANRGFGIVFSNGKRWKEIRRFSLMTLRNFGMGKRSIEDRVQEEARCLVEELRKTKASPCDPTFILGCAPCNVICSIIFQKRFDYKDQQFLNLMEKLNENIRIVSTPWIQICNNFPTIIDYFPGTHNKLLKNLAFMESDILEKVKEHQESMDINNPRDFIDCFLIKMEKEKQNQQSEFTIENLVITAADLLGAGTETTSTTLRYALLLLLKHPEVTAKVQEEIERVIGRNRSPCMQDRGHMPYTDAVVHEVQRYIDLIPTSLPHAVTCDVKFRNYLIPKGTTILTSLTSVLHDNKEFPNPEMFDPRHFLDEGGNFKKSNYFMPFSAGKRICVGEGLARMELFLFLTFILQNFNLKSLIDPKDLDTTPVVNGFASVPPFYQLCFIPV
CYP2C19 activ: human CYP2C19 activators, primary screen, biochemical, luminescence; 96,000 tested, under 10 active; Cytochrome P450 2C19 (Homo sapiens), P33261; recombinant CYP2C19, luciferin-H EGE luminescence; stronger effect = higher value; 0 = fully inhibited enzyme, 1 = untreated enzyme; activation factor at 5 µM;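 active means activation factor of at least 2 at 5 µM in the primary screen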;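 further: 0 = wells with 2.5 mM tranylcypromine and 1 = vehicle-only wells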
* = called active by the depositor; · = not tested or not shown.

SMILES	CYP2C9 activ	Ecoli WT expand	Ecoli tolC	CYP2C9 inhib	CYP2C19 inhib	CYP2C19 activ
CCC1Oc2ccc(C)cc2N(CC(=O)NCCC2=CCCCC2)C1=O (stereo not drawn)	0.7	-6.0	16.6	25.4	99.1*	0
O=C(c1cccc(C(=O)N2CCN(c3ncccn3)CC2)c1)N1CCN(c2ncccn2)CC1	0.9	-5.0	-20.6	12.7	0.3	1
Cc1ccc(-c2csc3ncn(-n4c(C)ccc4C)c(=O)c23)o1	0.5	-9.0	67.2*	47.0	87.0*	0.1
O=C(CN1C(=O)NC2(CCCCCCC2)C1=O)NC(=O)NCc1ccco1	0.9	8.0	16.0	8.6	9.1	0.9
CC(=O)c1c(C(C)=O)c(C)n(-c2ccc(N)cc2)c1C	0.8	-4.0	·	20.0	-23.7	1.2
Cc1ccccc1OC(=O)n1c(=S)oc2cc(Cl)ccc21	0.5	41.0	·	48.1	6.8	0.9
Cn1c(SCCOc2cccc(Cl)c2)nnc1-c1ccncc1	0.8	2.0	-3.6	20.6	91.9*	0.1
COc1ccccc1C(=O)NCCN1CCN(C(=O)c2ccccc2OC)CC1	1	3.0	-1.5	-1.3	6.0	0.9
COC(=O)c1ccc(C(=O)OC)c(NC(=O)N2c3ccccc3Sc3ccccc32)c1	0.5	-13.0	·	50.6*	12.4	0.9
Cc1n[nH]c(C)c1N1C(=O)c2cccc3c(N4CCCCCC4)ccc(c23)C1=O	0	16.0	51.3	96.8*	83.0*	0.2
COc1ccccc1N1CCN(C(=O)c2ccc(Cl)c(S(=O)(=O)NCc3ccco3)c2)CC1	0.2	-7.0	·	77.4*	69.6*	0.3
CCOC(=O)/C=C(\C)Nc1cc(C)nn1-c1ccccc1	1.1	2.0	3.1	-9.7	3.2	1
Cc1c(NC(=O)COC(=O)Cc2ccc(Cl)cc2)c(=O)n(-c2ccccc2)n1C	0.9	2.0	-1.0	9.2	4.8	1
CCOC(=O)NC(NCC(O)c1ccccc1)(C(F)(F)F)C(F)(F)F (stereo not drawn)	0.7	-7.0	8.1	30.9	65.0*	0.3
Cc1sc(NC(=O)CSC2=NCCS2)nc1-c1ccccc1	0.6	-20.0	·	41.9	35.5	0.6
CCOC(=O)C(C(=O)OCC)[C@@H]1CS(=O)(=O)C[C@H]1C(C(=O)OCC)C(=O)OCC	0.9	1.0	-23.1	8.4	43.6	0.6
Cc1cccc2cc(CN(CC3CCCO3)S(=O)(=O)c3ccccc3)c3nnnn3c12 (stereo not drawn)	1.1	·	-13.9	-5.5	-14.8	1.1
Cc1ccccc1C(=O)NC(=S)Nc1sc2c(c1C#N)CCC(C)C2 (stereo not drawn)	0.4	-12.0	·	62.8*	33.7	0.7
CCC1(CC)C(=O)NC(=O)NC1=NCCc1c[nH]c2ccccc12	0.8	-6.0	-6.9	21.2	33.8	0.7
CCn1c(SCC(=O)Nc2cccc(OC)c2)nnc1-c1ccc(Cl)cc1	1.1	-8.0	·	-5.8	0.4	1
FC(F)(F)COc1nc(OCC(F)(F)F)nc(N2CCN(c3ccccc3)CC2)n1	0.7	-2.0	50.5	30.3	1.7	1
CN(C)c1ccc(/C=N/N=C2/NC(=O)/C(=C/c3ccc([N+](=O)[O-])cc3)S2)cc1	1.2	-7.0	·	-19.0	6.9	0.9
N#Cc1cccc2cnccc12	1.2	11.0	-21.0	-23.1	-3.0	1
O=C(N/N=C/c1ccc(F)cc1)c1ccc(Br)cc1	1.1	-11.0	·	-8.2	6.4	0.9
COCCOCC(O)CN1CCN(c2ccc(C)cc2)CC1 (stereo not drawn)	1	7.0	-15.0	3.3	7.5	0.9
CCCC1C2C(=O)N(c3ccccc3OC)C(=O)C2ON1c1ccccc1 (stereo not drawn)	0.3	2.0	18.5	69.8*	94.8*	0.1
CCOC(=O)C(NCc1ccccc1OC)(NC(C)=O)C(F)(F)F (stereo not drawn)	1.1	2.0	-2.8	-11.6	3.4	1
O=C(CSCc1ccc(F)cc1)NCc1ccco1	0.6	2.0	·	39.5	70.5*	0.3
Cn1nnnc1SCC(=O)N1CCN(c2cccc(Cl)c2)CC1	1.1	0.0	7.3	-11.1	71.7*	0.3

Screening data (PubChem BioAssay)
